The source of these data is ChEMBL document CHEMBL1125479, “Methoxytetrahydropyrans. A new series of selective and orally potent 5-lipoxygenase inhibitors” (J Med Chem, 1992).

Where “and” joins values, the source holds several entries; their conditions need not be identical. Equal entries are not always repeated.

The target of data set [1] is T1, Polyunsaturated fatty acid 5-lipoxygenase (Homo sapiens, UniProt P09917).
T1 sequence (P09917 whole entry): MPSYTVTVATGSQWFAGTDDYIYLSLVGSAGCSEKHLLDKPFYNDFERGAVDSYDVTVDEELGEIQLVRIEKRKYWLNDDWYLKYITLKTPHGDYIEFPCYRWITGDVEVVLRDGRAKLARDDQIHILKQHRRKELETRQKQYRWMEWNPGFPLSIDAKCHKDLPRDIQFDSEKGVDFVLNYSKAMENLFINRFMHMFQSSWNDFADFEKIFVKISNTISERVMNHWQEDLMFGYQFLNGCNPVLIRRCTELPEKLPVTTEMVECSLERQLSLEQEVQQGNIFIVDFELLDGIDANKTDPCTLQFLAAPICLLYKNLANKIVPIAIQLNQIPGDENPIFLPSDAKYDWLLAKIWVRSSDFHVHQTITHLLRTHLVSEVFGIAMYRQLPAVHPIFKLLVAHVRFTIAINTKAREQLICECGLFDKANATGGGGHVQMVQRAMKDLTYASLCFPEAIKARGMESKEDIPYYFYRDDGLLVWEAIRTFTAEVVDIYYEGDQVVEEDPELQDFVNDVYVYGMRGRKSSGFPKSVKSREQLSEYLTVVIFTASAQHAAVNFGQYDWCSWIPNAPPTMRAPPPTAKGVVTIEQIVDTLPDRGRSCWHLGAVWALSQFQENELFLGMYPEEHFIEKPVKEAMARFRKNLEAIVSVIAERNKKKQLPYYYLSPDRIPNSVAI
Kind of data set: In vitro inhibition of leukotriene B4 synthesis in human whole blood by inhibiting 5-lipoxygenase. Format: tissue-based. The method in brief: (§1)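 Heparinized human whole blood preincubated with compound, then stimulated with calcium ionophore A23187; LTB4 (5-LPO product) and TxB2 (cyclooxygenase product) generation measured.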

Data set [2] concerns Rattus norvegicus. The data set can be described thus: Ex vivo potency in for eicosanoid generation in inflammatory exudate of rat 3 hr after peroral administration. Format: functional. The conditions noted are these: po. The method in brief:
(§2)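 Male Alderley Park rats (130-150 g) given a subcutaneous air pouch (20 mL sterile air under halothane, reinflated with 10 mL 3 days later). After a further 3 days, oral dosing (DMSO solution in 0.5% HPMC/0.1% polysorbate 80, 1 mL/kg) or vehicle, then 1 mL of 1% zymosan in saline into the pouch.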

Data set [3] is filed under the species Homo sapiens. The data set can be described thus: In vitro inhibition of leukotriene B4 in human whole blood. Format: functional. The method in brief: as §1
Data set [4] relates to Rattus norvegicus. Kind of data set: Ex vivo potency in rat blood for eicosanoid generation 1 hr after peroral administration. Format: functional. The following applies: po. The method in brief:
(§3)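 Rats dosed orally (1 mL/kg) with compound dissolved in DMSO and suspended in 0.5% (hydroxypropyl)methylcellulose with 0.1% polysorbate 80; controls got vehicle.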

Data set [5] in a line: Logarithm of partition coefficient was determined. Format: physicochemical. The conditions noted are these: octanol/water.
Data set [6] can be described thus: Aqueous solubility was determined. Format: physicochemical. The following applies: buffer.
Data set [7] relates to Rattus norvegicus. Kind of data set: Ex vivo potency in rat blood for eicosanoid generation 3 hr after peroral administration. Format: functional. The conditions noted are these: po. The method in brief: as §3
Data set [8] concerns Rattus norvegicus. Kind of data set: Ex vivo potency against rat blood after 1 hr peroral administration. Format: functional. The conditions noted are these: po, 3 h, in the assay text read “after 3 hr” for “after 1 hr”. The method in brief:
as §3

For data set [9], the target named is T1, Polyunsaturated fatty acid 5-lipoxygenase. Kind of data set: In vitro inhibition of leukotriene B4 synthesis in human whole blood by inhibiting 5-LPO (5-lipoxygenase). Format: tissue-based. The method in brief: as §1
Data set [10] relates to Rattus norvegicus. Kind of data set: Compound was tested for the generation of eicosanoid in inflammatory exudate after 3 hr peroral administration. Format: functional. The following applies: po. The method in brief: as §2
The species named for data set [11] is Mus musculus. Kind of data set: In vitro inhibitory activity against leukotriene synthesis in mouse macrophages. Format: functional.
Data set [12] relates to Rattus norvegicus. Kind of data set: Ex vivo potency against rat blood after 3 hr peroral administration. Format: functional. The conditions noted are these: po. The method in brief: as §3
Data set [13] can be described thus: In vitro inhibition of thromboxane B2 in human whole blood Value. Format: tissue-based. The method in brief:
as §1

A word on the IC50: it is the concentration that inhibits the measured activity by half. `CCC(OC)(c1ccc(OCc2ccc3ccccc3c2)cc1)c1nccs1` (stereo not given) came in with an IC50 in data set [1] of 40000 nM.
What is called ED50 is the dose that gives a 50% effect, or the effect in half of the subjects. As to `COC1(c2cc(F)cc(OCc3ccc4c(c3)oc(=O)n4C)c2)CCOCC1`, 200 nM corresponded to half-maximal inhibition in [1] (IC50). Further, in [2], the ED50 was over 1.5 mg/kg.
In the case of `COC1(c2cccc(OCc3ccc4ccccc4c3)c2)CCCOC1` (stereo not given), the IC50 in [1] was determined as 1700 nM; in data set [3], 2800 nM.
Consider `COC1(c2cc(F)cc(OCc3ccc4nccnc4c3)c2)CCOCC1`, for which the ED50 in data set [4] and in data set [2] was 30 mg/kg each time. The “delta Log P” value in data set [5] is on record as -1.8. The “Delta logS” value in data set [6] is on record as 1.8.
`COC1(c2cc(F)cc(OCc3ccc4c(c3)n(C)c(=O)n4C)c2)CCOCC1` gave a concentration for half-maximal inhibition (IC50) in data set [1] of 80 nM. Besides, in data set [5], the “delta Log P” value was -1.7. In [2], the ED50 was 1.5 mg/kg. In data set [6], the “Delta logS” value amounted to 1.
With `COC1(c2cccc(OCc3ccc4ccccc4c3)c2)CCCCOC1` (stereo not given), the IC50 in data set [1] amounted to 2500 nM.
On the same count and under the same terms, in the case of `COC1(c2cccc(OCC#Cc3ccccc3)c2)CCOCC1` it was 70 nM.
In the case of `COC1(c2cccc(OCc3ccc4c(ccc(=O)n4C)c3)c2)CCOCC1`, the ED50 turned out to be 1.5 mg/kg in data set [7] and 3 mg/kg in data set [2]. Also, the “delta Log P” value in data set [5] is on record as -2. Moreover, in [6], the “Delta logS” value worked out at 1.8.
Consider `CCC(OC)(c1cccc(OCC#Cc2ccccc2)c1)c1nccs1` (stereo not given), for which the concentration for half-maximal inhibition (IC50) in data set [1] was 900 nM and 1000 nM.
In [1], `COC1(c2cccc(OCc3ccc4ccc(=O)n(C)c4c3)c2)CCOCC1` gave an IC50 of 200 nM. In [7], this molecule gave an ED50 of over 3 mg/kg.
In data set [1], `COC1(c2cc(F)cc(OCc3ccc4c(c3)sc(=O)n4C)c2)CCOCC1` registered an IC50 of 40 nM. Moreover, the “delta Log P” value in data set [5] is -1.2. In [2], this molecule gave an ED50 of 1.5 mg/kg. The “Delta logS” value in data set [6] was 0.8.
`COC1(c2cccc(OCc3ccc4ccccc4c3)c2)CCCOCC1` (stereo not given): the midpoint of inhibition in data set [1], the IC50, lay at 200 nM.
The molecule `COC1(c2cccc(OCC#Cc3ccccn3)c2)CCOCC1` gave an IC50 in data set [1] of 400 nM. The molecule further returned an ED50 in data set [4] of 100 mg/kg.
Molecule `COC1(c2cccc(OCc3cccc4c3ccc(=O)n4C)c2)CCOCC1` returned an IC50 in data set [1] of 1300 nM. The ED50 in [7] was over 3 mg/kg.
In the case of `CC(C)c1ccc2c(c1)c(SC(C)(C)C)c(CC(C)(C)C(=O)[O-])n2Cc1ccc(Cl)cc1.[Na+]`, the ED50 in data set [8] was 3 mg/kg; in [10] it was 2 mg/kg. Besides, in data set [9], the IC50 was 1100 nM.
Turning to `COC1(c2cccc(OCc3ccc4ccccc4c3)c2)CC[S+]([O-])CC1` (stereo not given), the IC50 in data set [1] worked out at 4200 nM.
Take `COC1(c2cccc(OCc3ccc4ccccc4c3)c2)CCSCC1`: the IC50 in [1] and in data set [3] was 400 nM each time.
`COC1(c2cccc(OCc3ccc4ccccc4c3)c2)CCN(C)CC1` displayed an IC50 in [1] of over 40000 nM.
On the same count and under the same terms, the result for `COC(C)(c1cccc(OCc2ccc3ccccc3c2)c1)c1nccs1` (stereo not given) reads 500 nM; that for `COC1(c2cccc(OCc3ccc4ccccc4c3)c2)CCC(=O)CC1`, 3400 nM.
In data set [1], `COC1(c2cc(F)cc(OCc3cc4ccccc4n(C)c3=O)c2)CCOCC1` showed an IC50 of 400 nM. In [2], this molecule registered a median effective dose (ED50) of over 1.5 mg/kg.
`COC(C)(c1nccs1)c1cccc(OCc2ccc3ccccc3c2)c1C` (stereo not given) gave an IC50 in [3] of 1000 nM.
Molecule `COC1(c2ccc(OCc3ccc4ccccc4c3)cc2)CCOCC1` showed an IC50 in data set [1] of 19000 nM. This counts as double-digit micromolar.
The same measure, in the same setting: in the case of `COC1(c2cccc(OCc3ccc4ccccc4c3)c2)CCS(=O)(=O)CC1` it was 10600 nM.
As to `CCOC(C)=O.COC1(c2cc(F)cc(OCc3ncc4ccccc4n3)c2)CCOCC1`, half-maximal inhibition in data set [1] (IC50) was put at 200 nM. The molecule also displayed an ED50 in data set [4] of over 10 mg/kg. The “delta Log P” value in data set [5] is -1.9. For the same molecule, the Delta logS in data set [6] is 1.9.
`COC1(c2cccc(OCc3ccc4ccccc4c3)c2C)CCOCC1` showed an IC50 in data set [1] of 600 nM.
Still for that read-out and setting: the result for `COC1(c2cc(OCc3ccc4ccccc4c3)ccc2C)CCOCC1` reads 40000 nM; that for `COC1(c2cccc(OCc3ccc4ccccc4c3)c2)CCCCC1`, 2600 nM.
In the case of `COC1(c2cccc(OCc3ccc4ccccc4c3)c2)CCOC1` (stereo not given), in data set [1], the midpoint of inhibition, the IC50, lay at 700 nM. Against the preceding molecule, the IC50 is about 3.7-fold lower.
`COC1(c2cc(F)cc(OCc3ccc4nc(O)ccc4c3)c2)CCOCC1`: in data set [1], half-maximal inhibition (IC50) required 600 nM. The ED50 in data set [7] is over 3 mg/kg.
Take `COC1(c2cccc(OCc3ccc4ccccc4c3)c2)CCOCC1`: the IC50 was found to be 70 nM in data set [1] and 0.5 nM in data set [11]. Moreover, the values for the ED50 in data set [4], in [7] and in [2] were 5 mg/kg, 10 mg/kg and 10 mg/kg, respectively.
Turning to `COC1(c2cc(F)cc(OCc3ccc4c(=O)n(C)ccc4c3)c2)CCOCC1`, the IC50 in data set [1] was 200 nM. This molecule also registered an ED50 in data set [2] of over 1.5 mg/kg.
The matching figures for `COC1(c2cc(F)cc(OCc3ccc4c(c3)C(C)(C)C(=O)N4C)c2)CCOCC1`: 80 nM and over 1.5 mg/kg.
For the molecule `CCOC(C)=O.COC1(c2cc(F)cc(OCc3cc4ccccc4nc3O)c2)CCOCC1`, the ED50 in [4] was over 100 mg/kg.
As to `COC1(c2cccc(OCc3ccc4ccccc4c3)c2)COC1`, the IC50 in data set [1] worked out at 2500 nM. This lies in the single-digit micromolar range.
With `COC1(c2cc(F)cc(OCc3ccc4oc(=O)ccc4c3)c2)CCOCC1`, in data set [12], the ED50 is over 3 mg/kg. The molecule further returned an IC50 in [9] of 300 nM.
With `COC1(c2cc(F)cc(OCc3ccc4ncncc4c3)c2)CCOCC1`, the IC50 in [1] turned out to be 200 nM. In data set [4], the ED50 was over 100 mg/kg. Further, the “delta Log P” value in data set [5] is on record as -2.1. Besides, the “Delta logS” value in [6] was 1.5.
Molecule `COC1(c2cc(F)cc(OCc3ccc4c(c3)ncc(=O)n4C)c2)CCOCC1` showed an IC50 in data set [1] of 50 nM. Further, in data set [5], the “delta Log P” value is on record as -2.3. Moreover, the median effective dose (ED50) in data set [2] came out at 1.5 mg/kg. In data set [6], the “Delta logS” value was found to be 1.8.
`COC1(c2cc(F)cc(OCc3ccc4c(ccc(=O)n4C)c3)c2)CCOCC1` [ZD-2138]: the IC50 in data set [1] was 20 nM; in data set [13] it was over 500000 nM. Moreover, the ED50 came out at 1 mg/kg in [4], 0.9 mg/kg in [7] and 0.3 mg/kg in data set [2]. Further, in [5], the “delta Log P” value was -1.7. In addition, the “Delta logS” value in [6] is reported as 0.9.
Molecule `CC(c1cc2ccccc2s1)N(O)C(N)=O` (stereo not given) [ZILEUTON] yielded a half-maximal inhibitory concentration (IC50) in [13] of 40000 nM. In [2], the ED50 was found to be 3 mg/kg.
